In brackets after ≈: the same amount, converted by molar mass.
How the values were obtained:
[1] = target: Transient receptor potential cation channel subfamily A member 1 (Homo sapiens, UniProt O75762); experiment: Agonist activity at human TRPA1 expressed in HEK cells assessed as increase in menthol-induced intracellular calcium level incubated for 2 hrs by FLIPR assay; assay type: cell-based
Method in brief: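 HEK cells stably expressing hTRPA1, plated at 20,000/well 24 h ahead, loaded with calcium-6 dye plus 2.5 mM probenecid for 2 h at 37 °C. First FLIPR addition: 11-point 1:3 concentration series, read for 5 min, scaled to (−)menthol 1 mM final (100% control); pEC50 fitted. Final DMSO 0.5%; run at 37 °C.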

[2] = target: Transient receptor potential cation channel subfamily V member 1 (Homo sapiens, UniProt Q8NER1); experiment: Agonist activity at human TRPV1 expressed in CHO cells assessed as increase in capsaicin-induced intracellular calcium level measured after 1 hr by FLIPR assay; assay type: cell-based
Method in brief: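 CHO cells stably expressing hTRPV1, plated at 10,000/well 24 h before the assay. Loaded with calcium-6 dye plus 2.5 mM probenecid for 1 h at 37 °C and 1 h at rt. FLIPR dual-addition protocol; agonist potency derived as pEC50.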

[3] = target: Transient receptor potential cation channel subfamily M member 8 (Homo sapiens, UniProt Q7Z2W7); experiment: Agonist activity at human TRPM8 expressed in HEK cells assessed as increase in menthol-induced intracellular calcium level measured after 1 hr by FLIPR assay; assay type: cell-based
Method in brief: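 HEK cells with stable hTRPM8, 20,000/well on poly-D-lysine plates 24 h ahead. Loaded with calcium-6 dye and 2.5 mM probenecid, 1 h at 37 °C then 1 h at rt. First-addition calcium rise scaled to (−)menthol 100 μM final (100% control); pEC50 derived from the concentration–response. Final DMSO 0.5%; assay at rt.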

[4] = Efflux ratio of apparent permeability across basolateral to apical over apical to basolateral membrane in human Caco-2 cells incubated for 30 mins by LC-MS/MS analysis; assay type: ADME, cell-based
[5] = Apparent permeability across apical to basolateral membrane in human Caco-2 cells incubated for 30 mins by LC-MS/MS analysis; assay type: ADME, cell-based
[6] = target: T1, Transient receptor potential cation channel subfamily M member 5 (Mus musculus, UniProt Q9JJH7); experiment: Agonist activity at mouse TRPM5 expressed in CHO-K1 cells maintained at 80 mV final holding potential by syncroPatch assay; assay type: cell-based
T1 sequence (Q9JJH7 whole entry): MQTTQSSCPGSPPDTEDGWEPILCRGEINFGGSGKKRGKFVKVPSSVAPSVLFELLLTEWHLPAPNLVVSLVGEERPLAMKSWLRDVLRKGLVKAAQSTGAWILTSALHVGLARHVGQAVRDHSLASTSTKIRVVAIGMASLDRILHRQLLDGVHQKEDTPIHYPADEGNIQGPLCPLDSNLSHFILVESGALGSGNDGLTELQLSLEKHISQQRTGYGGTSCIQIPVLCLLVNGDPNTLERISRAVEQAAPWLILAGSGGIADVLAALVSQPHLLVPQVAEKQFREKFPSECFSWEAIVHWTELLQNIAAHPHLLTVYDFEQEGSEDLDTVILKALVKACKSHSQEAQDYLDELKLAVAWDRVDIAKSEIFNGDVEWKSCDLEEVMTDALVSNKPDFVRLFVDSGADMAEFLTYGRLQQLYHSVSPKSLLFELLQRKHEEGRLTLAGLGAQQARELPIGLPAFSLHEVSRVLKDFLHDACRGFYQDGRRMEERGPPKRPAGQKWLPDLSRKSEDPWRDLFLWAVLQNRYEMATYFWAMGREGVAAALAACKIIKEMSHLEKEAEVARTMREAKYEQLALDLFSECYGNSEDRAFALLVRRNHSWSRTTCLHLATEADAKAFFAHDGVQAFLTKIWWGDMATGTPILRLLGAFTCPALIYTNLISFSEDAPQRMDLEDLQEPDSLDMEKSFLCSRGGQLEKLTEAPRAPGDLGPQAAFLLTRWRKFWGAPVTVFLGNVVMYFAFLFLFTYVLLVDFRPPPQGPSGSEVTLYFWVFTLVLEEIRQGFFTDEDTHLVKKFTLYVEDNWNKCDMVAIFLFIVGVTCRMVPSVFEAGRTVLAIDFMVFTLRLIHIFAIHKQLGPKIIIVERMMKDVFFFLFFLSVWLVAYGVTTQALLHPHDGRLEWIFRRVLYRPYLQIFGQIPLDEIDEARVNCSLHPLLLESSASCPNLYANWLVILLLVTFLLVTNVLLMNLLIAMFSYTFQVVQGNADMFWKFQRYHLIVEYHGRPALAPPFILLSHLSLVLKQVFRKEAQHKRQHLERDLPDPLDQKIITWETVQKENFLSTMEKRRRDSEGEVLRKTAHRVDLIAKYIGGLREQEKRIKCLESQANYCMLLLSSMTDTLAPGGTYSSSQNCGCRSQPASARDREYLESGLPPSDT
Method in brief: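 SyncroPatch 384 whole-cell recording at rt on CHO-K1 cells stably expressing human or mouse TRPM5. Intracellular solution had 2 mM Na-ATP and 5 μM free Ca2+. Cumulative doses 0.03–31.6 μM in 0.5% DMSO, 150 s each after 180 s vehicle. Current measured at the end of the +80 mV step, normalized to vehicle; pEC50 is the mean of ≥2 independent experiments.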

[7] = Intrinsic clearance in human liver microsomes assessed per mg protein incubated up to 30 mins in presence of NADPH by LC-MS/MS analysis; assay type: ADME, Microsome
[8] = Intrinsic clearance in mouse liver microsomes assessed per mg protein incubated up to 30 mins in presence of NADPH by LC-MS/MS analysis; assay type: ADME, Microsome
[9] = Solubility of the compound in phospahte-buffered saline buffer at pH 7.4 incubated for 2 hrs by HPLC/UV analysis; assay type: physicochemical; conditions: phosphate-buffered saline
[10] = Protein binding in human plasma assessed as unbound fraction measured after 5 hrs by equilibrium dialysis based HPLC/UPLC-MS/MS analysis; assay type: ADME, cell-free
[11] = target: Transient receptor potential cation channel subfamily M member 4 (Homo sapiens, UniProt Q8TD43); experiment: Agonist activity at human TRPM4 expressed in CHO cells assessed as change in membrane potential by FLIPR assay
Transient receptor potential cation channel subfamily M member 4, sequence (Q8TD43 whole entry): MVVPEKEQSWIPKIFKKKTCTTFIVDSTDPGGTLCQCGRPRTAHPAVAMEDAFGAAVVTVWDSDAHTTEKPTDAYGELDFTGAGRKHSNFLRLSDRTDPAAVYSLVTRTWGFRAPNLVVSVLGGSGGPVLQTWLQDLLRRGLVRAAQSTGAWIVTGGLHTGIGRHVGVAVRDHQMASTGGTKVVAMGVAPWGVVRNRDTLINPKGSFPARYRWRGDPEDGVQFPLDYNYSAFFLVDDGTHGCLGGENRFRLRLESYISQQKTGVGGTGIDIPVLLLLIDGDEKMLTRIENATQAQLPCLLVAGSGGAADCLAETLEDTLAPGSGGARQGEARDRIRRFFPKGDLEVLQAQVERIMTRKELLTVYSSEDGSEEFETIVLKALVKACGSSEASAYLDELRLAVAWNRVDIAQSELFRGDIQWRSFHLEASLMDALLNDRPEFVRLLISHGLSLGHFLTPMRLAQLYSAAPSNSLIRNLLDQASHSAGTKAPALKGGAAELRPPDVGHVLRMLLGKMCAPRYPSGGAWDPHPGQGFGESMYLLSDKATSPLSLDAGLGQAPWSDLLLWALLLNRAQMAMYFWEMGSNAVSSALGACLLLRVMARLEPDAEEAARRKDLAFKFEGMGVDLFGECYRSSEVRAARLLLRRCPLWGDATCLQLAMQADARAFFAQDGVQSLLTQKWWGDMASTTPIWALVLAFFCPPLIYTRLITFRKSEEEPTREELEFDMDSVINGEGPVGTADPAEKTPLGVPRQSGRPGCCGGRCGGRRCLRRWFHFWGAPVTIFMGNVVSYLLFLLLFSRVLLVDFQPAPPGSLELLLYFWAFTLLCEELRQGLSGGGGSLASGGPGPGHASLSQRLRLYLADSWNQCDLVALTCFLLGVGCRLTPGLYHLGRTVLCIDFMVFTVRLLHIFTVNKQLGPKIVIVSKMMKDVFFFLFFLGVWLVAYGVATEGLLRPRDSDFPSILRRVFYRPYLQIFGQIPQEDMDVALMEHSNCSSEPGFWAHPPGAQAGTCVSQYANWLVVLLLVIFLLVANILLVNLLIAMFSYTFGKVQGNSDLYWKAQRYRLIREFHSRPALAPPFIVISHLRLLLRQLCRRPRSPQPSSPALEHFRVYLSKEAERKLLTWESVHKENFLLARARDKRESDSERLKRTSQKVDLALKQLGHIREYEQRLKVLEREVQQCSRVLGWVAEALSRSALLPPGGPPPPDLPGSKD

Transient receptor potential cation channel subfamily M member 8, sequence (Q7Z2W7 whole entry): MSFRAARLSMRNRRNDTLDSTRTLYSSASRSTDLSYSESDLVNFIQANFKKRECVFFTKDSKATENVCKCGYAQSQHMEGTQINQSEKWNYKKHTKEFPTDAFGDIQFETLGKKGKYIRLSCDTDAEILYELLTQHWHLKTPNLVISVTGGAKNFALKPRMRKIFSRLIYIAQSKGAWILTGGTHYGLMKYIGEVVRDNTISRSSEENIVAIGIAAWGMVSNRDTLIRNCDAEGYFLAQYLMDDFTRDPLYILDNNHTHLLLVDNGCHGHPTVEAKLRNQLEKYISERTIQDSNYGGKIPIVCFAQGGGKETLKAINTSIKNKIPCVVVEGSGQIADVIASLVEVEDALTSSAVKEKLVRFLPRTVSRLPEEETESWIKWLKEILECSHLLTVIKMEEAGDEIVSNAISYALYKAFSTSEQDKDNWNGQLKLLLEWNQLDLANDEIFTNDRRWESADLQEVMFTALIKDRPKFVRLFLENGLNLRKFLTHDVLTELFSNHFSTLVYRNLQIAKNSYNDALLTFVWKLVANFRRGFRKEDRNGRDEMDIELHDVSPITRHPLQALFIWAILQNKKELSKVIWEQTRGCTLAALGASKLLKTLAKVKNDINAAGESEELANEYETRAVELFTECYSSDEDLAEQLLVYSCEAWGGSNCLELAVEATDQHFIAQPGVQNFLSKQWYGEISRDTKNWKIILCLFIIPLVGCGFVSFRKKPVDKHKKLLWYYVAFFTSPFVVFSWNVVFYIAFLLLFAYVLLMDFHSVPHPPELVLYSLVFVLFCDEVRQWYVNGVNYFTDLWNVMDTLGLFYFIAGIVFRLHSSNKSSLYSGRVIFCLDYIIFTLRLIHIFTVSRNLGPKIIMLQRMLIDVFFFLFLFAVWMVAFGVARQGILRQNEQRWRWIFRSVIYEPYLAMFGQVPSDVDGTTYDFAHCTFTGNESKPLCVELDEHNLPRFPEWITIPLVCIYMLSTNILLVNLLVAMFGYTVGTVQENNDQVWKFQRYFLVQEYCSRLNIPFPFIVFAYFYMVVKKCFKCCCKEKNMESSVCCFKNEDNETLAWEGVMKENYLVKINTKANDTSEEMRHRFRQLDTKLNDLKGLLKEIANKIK
Transient receptor potential cation channel subfamily A member 1, sequence (O75762 whole entry): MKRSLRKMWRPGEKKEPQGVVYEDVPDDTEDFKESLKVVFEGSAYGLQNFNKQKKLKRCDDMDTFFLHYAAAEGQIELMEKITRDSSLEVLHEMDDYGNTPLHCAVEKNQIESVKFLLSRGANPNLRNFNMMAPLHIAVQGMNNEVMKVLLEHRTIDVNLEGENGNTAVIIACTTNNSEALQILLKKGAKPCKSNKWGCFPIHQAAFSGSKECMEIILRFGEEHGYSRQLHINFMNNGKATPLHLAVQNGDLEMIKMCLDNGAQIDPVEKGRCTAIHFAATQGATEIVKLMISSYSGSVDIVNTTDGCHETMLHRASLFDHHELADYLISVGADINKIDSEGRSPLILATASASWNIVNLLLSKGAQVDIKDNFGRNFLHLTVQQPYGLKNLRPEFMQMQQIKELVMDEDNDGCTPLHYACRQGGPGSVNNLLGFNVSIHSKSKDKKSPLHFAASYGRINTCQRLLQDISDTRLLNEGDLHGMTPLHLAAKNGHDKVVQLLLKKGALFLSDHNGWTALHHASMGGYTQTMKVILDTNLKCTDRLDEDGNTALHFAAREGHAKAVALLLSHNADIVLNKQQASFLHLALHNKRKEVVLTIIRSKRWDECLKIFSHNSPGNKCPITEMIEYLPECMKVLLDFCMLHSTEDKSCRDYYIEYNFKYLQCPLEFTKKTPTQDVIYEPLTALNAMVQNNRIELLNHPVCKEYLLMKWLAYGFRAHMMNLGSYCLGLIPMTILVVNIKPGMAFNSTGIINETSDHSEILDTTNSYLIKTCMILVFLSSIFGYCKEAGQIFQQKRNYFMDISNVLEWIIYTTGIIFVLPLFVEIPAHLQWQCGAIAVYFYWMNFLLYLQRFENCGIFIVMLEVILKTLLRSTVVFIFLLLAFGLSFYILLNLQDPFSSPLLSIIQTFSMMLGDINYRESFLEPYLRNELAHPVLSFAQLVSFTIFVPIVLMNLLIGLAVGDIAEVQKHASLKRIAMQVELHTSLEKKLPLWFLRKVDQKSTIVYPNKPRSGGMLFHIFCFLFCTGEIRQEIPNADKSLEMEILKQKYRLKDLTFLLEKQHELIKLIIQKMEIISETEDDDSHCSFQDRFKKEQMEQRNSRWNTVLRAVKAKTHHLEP
Transient receptor potential cation channel subfamily V member 1, sequence (Q8NER1 whole entry): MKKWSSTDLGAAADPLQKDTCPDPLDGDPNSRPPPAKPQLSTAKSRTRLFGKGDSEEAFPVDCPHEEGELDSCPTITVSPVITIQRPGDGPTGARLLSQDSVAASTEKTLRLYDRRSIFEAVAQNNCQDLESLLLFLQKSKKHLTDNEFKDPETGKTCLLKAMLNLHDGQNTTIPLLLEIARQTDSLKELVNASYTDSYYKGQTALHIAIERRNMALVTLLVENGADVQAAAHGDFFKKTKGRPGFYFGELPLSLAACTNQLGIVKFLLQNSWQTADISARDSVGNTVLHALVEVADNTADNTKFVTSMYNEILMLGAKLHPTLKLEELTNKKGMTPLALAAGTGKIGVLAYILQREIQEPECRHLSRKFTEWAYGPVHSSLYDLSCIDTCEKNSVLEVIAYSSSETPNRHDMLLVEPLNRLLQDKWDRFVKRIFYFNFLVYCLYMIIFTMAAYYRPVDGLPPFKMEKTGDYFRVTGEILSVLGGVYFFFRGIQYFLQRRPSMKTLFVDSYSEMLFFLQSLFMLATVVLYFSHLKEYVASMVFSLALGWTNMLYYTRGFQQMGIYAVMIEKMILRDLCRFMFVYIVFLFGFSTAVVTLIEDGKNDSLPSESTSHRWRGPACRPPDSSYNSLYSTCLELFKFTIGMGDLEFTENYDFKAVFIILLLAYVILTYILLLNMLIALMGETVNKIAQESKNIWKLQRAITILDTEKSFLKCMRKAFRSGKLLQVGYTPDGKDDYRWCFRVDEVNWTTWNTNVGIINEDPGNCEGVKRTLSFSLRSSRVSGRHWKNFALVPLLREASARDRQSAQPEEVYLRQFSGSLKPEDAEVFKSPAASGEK

Structure (SMILES): Clc1cnc(CNc2cc3sncc3cc2Cl)s1
- EC50 [1]: 3.16 µM
- EC50 [2]: > 15.8 µM
- EC50 [3]: > 15.8 µM
- efflux ratio at 0.5 h [4]: 1.6
- Papp A→B at 0.5 h [5]: 41 nm/s
- EC50 [6]: 0.0158 µM
- microsomal CLint [7]: 172 µL/min/mg
- microsomal CLint [8]: 520 µL/min/mg
- solubility at 2 h [9]: 30 µM (≈ 9.49 µg/mL)
- fraction unbound at 5 h [10]: < 0.01
- EC50 [11]: 3.16 µM

Structure (SMILES): Clc1cnc(CNc2ccc3sncc3c2)s1
- EC50 [1]: 3.16 µM
- EC50 [2]: > 15.8 µM
- EC50 [3]: > 15.8 µM
- efflux ratio at 0.5 h [4]: 0.97
- Papp A→B at 0.5 h [5]: 126 nm/s
- EC50 [6]: 0.0851 µM
- microsomal CLint [7]: 193 µL/min/mg
- microsomal CLint [8]: 462 µL/min/mg
- solubility at 2 h [9]: 50 µM (≈ 14.1 µg/mL)
- fraction unbound at 5 h [10]: < 0.01
- EC50 [11]: > 63.1 µM

Structure (SMILES): Clc1cnc(CNc2ccc3cnsc3c2)s1
- EC50 [1]: 6.31 µM
- EC50 [2]: > 15.8 µM
- EC50 [3]: > 15.8 µM
- efflux ratio at 0.5 h [4]: 1.08
- Papp A→B at 0.5 h [5]: 107 nm/s
- EC50 [6]: 0.0437 µM
- microsomal CLint [7]: 146 µL/min/mg
- microsomal CLint [8]: 164 µL/min/mg
- solubility at 2 h [9]: 511 µM (≈ 144 µg/mL)
- fraction unbound at 5 h [10]: < 0.01
- EC50 [11]: > 63.1 µM

Reference: ChEMBL document CHEMBL4823260, “From High-Throughput Screening to Target Validation: Benzo[d]isothiazoles as Potent and Selective Agonists of Human Transient Receptor Potential Cation Channel Subfamily M Member 5 Possessing In Vivo Gastrointestinal Prokinetic Activity in Rodents” (J Med Chem, 2021)
